Results on five molecules are retold here after ChEMBL document CHEMBL4145488, “Structure-based development of an osteoprotegerin-like glycopeptide that blocks RANKL/RANK interactions and reduces ovariectomy-induced bone loss in mice” (Eur J Med Chem, 2018).

Activity calls are given as the source filed them. The rule behind the calls is not given here. Where a SMILES comes first, the peptide text is derived from it. Bridges are numbered along the chain shown (N, C = ends). Triazole bridges read from a SMILES are 1,4-linked. [ ]: non-standard residue; d: D form. The star is where a group is joined. NH(β-GlcNAc) = CC(=O)N[C@@H]1[C@@H](O)[C@H](O)[C@@H](CO)O[C@H]1N*; Dap(N3) = [N-]=[N+]=NC[C@H](N)C(=O)O; Sec = N[C@@H](C[SeH])C(=O)O; Pra = C#CC[C@H](N)C(=O)O

Data set [1] has as its system BMMC. The experiment in a line: Inhibition of RANKL/mCSF-induced osteoclast differentiation in C57BL/6 mouse BMMC assessed as reduction in TRAP-positive multinucleated cells at 30 uM by microscopic method relative to control. The class given is functional. Particulars: C57BL/6, BMMC.
For data set [2], the system named is BMMC. The experiment in a line: Cytotoxicity against C57BL/6 mouse BMMC up to 100 uM after 48 hrs by CCK8 assay. The format is cell-based. In outline:
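BMMCs seeded at 1×10^5/mL and grown 24 h, then exposed to peptide at 0, 12.5, 25.0, 50.0 or 100.0 µM for 48 h. CCK-8 solution added for 2 h and absorbance read at 450 nm.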

Data set [3] deals with T1, Tumor necrosis factor ligand superfamily member 11 (Homo sapiens, UniProt O14788).
T1 sequence (O14788 whole entry): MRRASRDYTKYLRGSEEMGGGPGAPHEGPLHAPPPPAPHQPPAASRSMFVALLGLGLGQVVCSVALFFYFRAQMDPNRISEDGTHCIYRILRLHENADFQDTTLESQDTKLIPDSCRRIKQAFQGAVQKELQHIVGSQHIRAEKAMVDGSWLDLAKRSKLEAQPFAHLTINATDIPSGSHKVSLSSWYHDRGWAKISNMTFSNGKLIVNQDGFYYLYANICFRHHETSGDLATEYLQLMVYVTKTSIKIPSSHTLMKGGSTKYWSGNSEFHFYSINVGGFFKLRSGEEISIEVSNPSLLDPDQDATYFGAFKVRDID
Briefly: (§1) Binding affinity to recombinant human sRANKL expressed in Escherichia coli by SPR assay. In outline: (§2)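 SPR at 25 °C with recombinant sRANKL immobilized on a CM5 dextran chip at about 3500 RU. Surfaces regenerated between cycles with Gly-HCl at pH 2.5. kon, koff and Kd taken from kinetic fitting of the sensorgrams.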
(In general: In SPR one partner is held on a chip, and binding of the other changes the refractive index at the surface.)

Data set [4] has as its target T2, Tumor necrosis factor ligand superfamily member 11 (Homo sapiens) (UniProt O14788).
T2 sequence (whole entry): T1 sequence (O14788 whole entry)
The experiment in a line: Binding affinity to recombinant human sRANKL expressed in Escherichia coli assessed as association constant by SPR assay. In outline: as §2

The target in data set [5] is T2, Tumor necrosis factor ligand superfamily member 11 (Homo sapiens). Briefly: Binding affinity to recombinant human sRANKL expressed in Escherichia coli assessed as dissociation constant by SPR assay. In outline: as §2
Data set [6] in a line: Drug metabolism assessed as alpha-chymotrypsin (unknown origin)-mediated compound degradation by measuring parent compound remaining after 8 hrs by HPLC analysis. The class given is ADME. Particulars: human, read-out: Stability. In outline:
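Peptide exposed to α-chymotrypsin; percent residual peptide tracked by HPLC. Mean ± SEM of duplicate independent experiments.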

The test system of data set [7] is BMMC. Briefly: Inhibition of RANKL/mCSF-induced osteoclast differentiation in C57BL/6 mouse BMMC assessed as reduction in TRAP-positive multinucleated cells by microscopic method. Particulars: for IC50: C57BL/6, BMMC. The class given is functional, cell-based.
Data set [8] has as its target T2, Tumor necrosis factor ligand superfamily member 11 (Homo sapiens). The data set is described as §1. In outline: as §2
In data set [9] the target is Tumor necrosis factor ligand superfamily member 11/11A (Mus musculus) (UniProt O35235+O35305). Briefly: Inhibition of RANKL/RANK protein-protein interaction in mouse RAW264.7 cells assessed as reduction in RANKL-stimulated NF-kB signaling pathway activation by measuring decrease in IkBalpha phosphorylation after 2 hrs by immunoblot assay. The format is cell-based. A digest of the protocol: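 RAW264.7 cells (1×10^5/well) cultured 12 h, pretreated with or without peptide for 2 h, then stimulated with 300 ng/mL sRANKL for the indicated periods. Lysates (20 µg) run on SDS-PAGE and blotted for phospho-IκBα, IκBα and ERK2; ECL detection.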
Tumor necrosis factor ligand superfamily member 11/11A (Mus musculus), sequence (O35235 139-316 limits assumed): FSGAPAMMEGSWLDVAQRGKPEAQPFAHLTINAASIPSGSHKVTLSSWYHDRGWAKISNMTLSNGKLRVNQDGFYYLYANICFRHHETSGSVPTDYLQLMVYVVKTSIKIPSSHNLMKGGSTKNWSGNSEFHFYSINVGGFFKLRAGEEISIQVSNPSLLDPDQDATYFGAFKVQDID
Tumor necrosis factor ligand superfamily member 11/11A (Mus musculus), sequence (O35305 31-625 partner limits assumed): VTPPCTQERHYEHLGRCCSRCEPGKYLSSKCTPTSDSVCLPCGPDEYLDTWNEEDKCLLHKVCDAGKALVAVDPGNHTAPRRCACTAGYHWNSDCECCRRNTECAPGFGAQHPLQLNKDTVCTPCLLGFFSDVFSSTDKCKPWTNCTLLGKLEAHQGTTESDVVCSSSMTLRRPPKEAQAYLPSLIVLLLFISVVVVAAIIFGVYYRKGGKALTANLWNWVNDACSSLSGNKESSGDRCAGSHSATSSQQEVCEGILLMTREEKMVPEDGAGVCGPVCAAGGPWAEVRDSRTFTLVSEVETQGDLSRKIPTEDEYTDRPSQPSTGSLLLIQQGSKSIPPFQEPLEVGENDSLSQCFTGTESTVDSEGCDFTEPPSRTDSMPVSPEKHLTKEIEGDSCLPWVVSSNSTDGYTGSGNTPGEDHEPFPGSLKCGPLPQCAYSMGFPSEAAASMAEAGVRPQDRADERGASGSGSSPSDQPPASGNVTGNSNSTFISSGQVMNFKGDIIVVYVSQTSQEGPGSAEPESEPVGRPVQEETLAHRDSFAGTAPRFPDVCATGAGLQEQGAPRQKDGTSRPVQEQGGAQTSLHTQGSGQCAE
In general terms: A western blot detects proteins with antibodies after separation by electrophoresis.

In data set [10] the test system is Mus musculus. The experiment in a line: Inhibition of ovariectomy-induced trabecular bone loss in C57BL/6 mouse distal femur bone at 20 mg/kg/day, ip after 6 weeks by H and E staining based microscopic method. The class given is functional, organism-based. In outline:
(§3)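 Female C57BL/6 mice, 6 weeks old, ovariectomized, six per group; 20.0 mg/kg i.p. daily in saline, or saline, for 6 weeks. Femurs fixed in 4 % paraformaldehyde for 4 days and decalcified in 10% EDTA for 2 weeks. 4 µm paraffin sections of the metaphysis stained with H&E (trabecular area) or TRAP (osteoclasts counted).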

In data set [11] the test system is Mus musculus. The experiment in a line: Inhibition of ovariectomy-induced trabecular bone loss in C57BL/6 mouse assessed as reduction in TRAP-positive multinucleated cells in distal femur bone at 20 mg/kg/day, ip after 6 weeks by microscopic method. The format is functional, organism-based. In outline:
as §3

Data set [12] concerns Mus musculus. Briefly: Inhibition of ovariectomy-induced trabecular bone loss in C57BL/6 mouse distal femur bone assessed as increase in bone volume expressed per unit total volume at 20 mg/kg/day, ip after 6 weeks by micro-CT analysis. The class given is functional, organism-based. In outline:
(§4)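 Female C57BL/6 mice, 6 weeks old, ovariectomized, six per group; 20.0 mg/kg i.p. daily in saline, or saline vehicle, for 6 weeks. Femurs then scanned by micro-CT for BMD, Tb.N and BS/TV, with 2D/3D reconstruction.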

The test system of data set [13] is Mus musculus. Briefly: Inhibition of ovariectomy-induced trabecular bone loss in C57BL/6 mouse distal femur bone assessed as increase in bone surface area expressed per unit total volume at 20 mg/kg/day, ip after 6 weeks by micro-CT analysis. The class given is functional, organism-based. A digest of the protocol:
as §4

The subject of data set [14] is Mus musculus. The experiment in a line: Inhibition of ovariectomy-induced trabecular bone loss in C57BL/6 mouse distal femur bone assessed as increase in trabecular number at 20 mg/kg/day, ip after 6 weeks by micro-CT analysis. The class given is functional, organism-based. A digest of the protocol: as §4
The test system of data set [15] is Mus musculus. The experiment in a line: Inhibition of ovariectomy-induced trabecular bone loss in C57BL/6 mouse distal femur bone assessed as increase in bone mineral density at 20 mg/kg/day, ip after 6 weeks by micro-CT analysis. The class given is functional, organism-based. In outline: as §4
In data set [16] the test system is Mus musculus. The experiment in a line: Inhibition of osteoclastogenesis in ovariectomized C57BL/6 mouse assessed as decrease in serum IL-6 level at 20 mg/kg/day, ip after 6 weeks by ELISA. The class given is functional, organism-based. A digest of the protocol:
(§5)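 Female C57BL/6 mice, 6 weeks old, ovariectomized; six per group (sham, OVX with saline, OVX with peptide). Peptide given at 20.0 mg/kg i.p. daily in saline for 6 weeks. Blood centrifuged and serum stored at -80 °C; IL-6, TRAcp5B, CTX-1 and TNF-α measured by ELISA kits.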
Background: An ELISA detects its analyte on a solid surface through an enzyme-linked reagent.

The subject of data set [17] is Mus musculus. The experiment in a line: Inhibition of osteoclastogenesis in ovariectomized C57BL/6 mouse assessed as decrease in serum TNFalpha level at 20 mg/kg/day, ip after 6 weeks by ELISA. The class given is functional, organism-based. A digest of the protocol:
as §5

For data set [18], the system named is Mus musculus. The experiment in a line: Inhibition of osteoclastogenesis in ovariectomized C57BL/6 mouse assessed as decrease in serum CTX-1 level at 20 mg/kg/day, ip after 6 weeks by ELISA. The format is functional, organism-based. In outline:
as §5

Data set [19] concerns Mus musculus. Briefly: Inhibition of osteoclastogenesis in ovariectomized C57BL/6 mouse assessed as decrease in serum TRAcp5B level at 20 mg/kg/day, ip after 6 weeks by ELISA. The format is functional, organism-based. A digest of the protocol: as §5

As a reminder, the inhibition is the relative decrease from the control value, in per cent. What is called Kd is the equilibrium constant for the complex coming apart. In the case of `CC[C@H](C)[C@@H]1NC(=O)[C@H](CCC(=O)O)NC(=O)[C@H](CC(C)C)NC(=O)[C@H](Cc2ccc(O)cc2)NC(=O)[C@H](CCCNC(=N)N)NC(=O)CNC(=O)[C@H](CCC(=O)O)NC(=O)[C@H](CCCCN)NC(=O)[C@@H](NC(C)=O)CSSC[C@@H](C(=O)N[C@@H](CC(C)C)C(N)=O)NC(=O)[C@H](Cc2ccccc2)NC(=O)[C@H](CCC(=O)O)NC1=O` (Ac-CKEGRYLEIEFCL-NH2; disulfide 1-12), the inhibition at 30 µM with BMMC [1] worked out at 24.4%. In addition, the Activity result in the data set on BMMC [2] is given as “Non-Toxic”. In data set [3], the Kd is 30.9 µM. Besides, the Kapp in data set [4] is 212 M⁻¹ s⁻¹; in [5], 0.0065 s⁻¹. Besides, the remaining at 8 h in [6] is 38.5%.

As usually defined, the IC50 is the point on the concentration scale where inhibition reaches its midpoint. Regarding `CC[C@H](C)[C@@H]1NC(=O)[C@H](CCC(=O)O)NC(=O)[C@H](CC(C)C)NC(=O)[C@H](Cc2ccc(O)cc2)NC(=O)[C@H](CCCNC(=N)N)NC(=O)CNC(=O)[C@H](CCC(=O)O)NC(=O)[C@H](CCCCN)NC(=O)[C@@H](NC(=O)[C@H](CC(=O)N[C@@H]2O[C@H](CO)[C@@H](O)[C@H](O)[C@H]2NC(C)=O)NC(C)=O)CSSC[C@@H](C(=O)N[C@@H](CC(C)C)C(N)=O)NC(=O)[C@H](Cc2ccccc2)NC(=O)[C@H](CCC(=O)O)NC1=O` (Ac-D(NH(β-GlcNAc))CKEGRYLEIEFCL-NH2; disulfide 2-13), the inhibition at 30 µM in the data set on BMMC [1] was 58.2%. Further, the inhibition entry in the data set on BMMC [7] was “Dose-dependent effect”. Besides, the IC50 with BMMC [7] turned out to be 28.5 µM. In addition, the Activity entry is “Non-Toxic” in the data set with BMMC [2] and “Dose-dependent effect” in data set [8]. In addition, the Kd in data set [3] worked out at 4.54 µM. For the same molecule, the Kapp turned out to be 609 M⁻¹ s⁻¹ in [4] and 0.0027 s⁻¹ in data set [5]. Besides, the inhibition result (in data set [9]; in the data set with Mus musculus [10]; with Mus musculus [11]; in the data set on Mus musculus [12]; with Mus musculus [13]; in the data set on Mus musculus [14]) was “Active” in each case. In addition, the inhibition entry in the data set with Mus musculus [15], in the data set on Mus musculus [16], in the data set on Mus musculus [17], with Mus musculus [18] and in the data set on Mus musculus [19] was “Active” each time. Besides, in data set [6], the remaining at 8 h was greater than 60.7%.

Take `CC[C@H](C)[C@@H]1NC(=O)[C@H](CCC(=O)O)NC(=O)[C@H](CC(C)C)NC(=O)[C@H](Cc2ccc(O)cc2)NC(=O)[C@H](CCCNC(=N)N)NC(=O)CNC(=O)[C@H](CCC(=O)O)NC(=O)[C@H](CCCCN)NC(=O)[C@@H](NC(C)=O)Cc2cn(nn2)C[C@@H](C(=O)N[C@@H](CC(C)C)C(N)=O)NC(=O)[C@H](Cc2ccccc2)NC(=O)[C@H](CCC(=O)O)NC1=O` (Ac-[Pra]KEGRYLEIEF[Dap(N3)]L-NH2; triazole 1-12): the inhibition at 30 µM with BMMC [1] amounted to 42.1%. Moreover, the Activity entry with BMMC [2] is recorded as “Non-Toxic”.

`CC[C@H](C)[C@@H]1NC(=O)[C@H](CCC(=O)O)NC(=O)[C@H](CC(C)C)NC(=O)[C@H](Cc2ccc(O)cc2)NC(=O)[C@H](CCCNC(=N)N)NC(=O)CNC(=O)[C@H](CCC(=O)O)NC(=O)[C@H](CCCCN)NC(=O)[C@@H](NC(C)=O)C[Se][Se]C[C@@H](C(=O)N[C@@H](CC(C)C)C(N)=O)NC(=O)[C@H](Cc2ccccc2)NC(=O)[C@H](CCC(=O)O)NC1=O` (Ac-[Sec]KEGRYLEIEF[Sec]L-NH2; diselenide 1-12): the inhibition at 30 µM in the data set with BMMC [1] is 40.6%. The Activity result in the data set with BMMC [2] is on record as “Non-Toxic”.

With `CC[C@H](C)[C@H](NC(=O)[C@H](CC(C)C)NC(=O)[C@H](Cc1ccc(O)cc1)NC(=O)[C@@H]1CSSC[C@H](NC(=O)[C@@H](N)Cc2ccc(O)cc2)C(=O)N[C@@H](CCC(=O)O)C(=O)N[C@@H]([C@@H](C)CC)C(=O)N[C@@H](CCC(=O)O)C(=O)N[C@@H](Cc2ccccc2)C(=O)N1)C(=O)N[C@@H](CCCNC(=N)N)C(=O)O` (H-YCEIEFCYLIR-OH; disulfide 2-7), the inhibition at 30 µM in the data set on BMMC [1] was 55.6%. Further, in the data set on BMMC [7], the concentration for half-maximal inhibition (IC50) is 25.3 µM. Moreover, the Kd in [3] was 2.75 µM. Besides, the Kapp is 496 M⁻¹ s⁻¹ in data set [4] and 0.0013 s⁻¹ in [5].
